Measurements as given in PubChem BioAssay AID652011 (Sanford-Burnham Center for Chemical Genomics, 2013).

The molecules below were run against Hypoxia-inducible factor 1-alpha (Homo sapiens) (UniProt Q16665) (assay: HIF-1a and HIF-2a reporter inhibitors, SAR follow-up, cell-based, luminescence, MIAPaCa-2, 786-0, panel (AID 652011)). Details: MIAPaCa-2/PANC HIF reporter, luciferase luminescence, desferoxamine, overnight, HIF1a, run 1; at 99 µM (top of the series).
Outline: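 Probe or stimulus: desferoxamine stimulus; times: overnight seeding and compound exposure, 37 °C, 5% CO2, 10-min detection; signal: One-Glo luciferase luminescence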

Sequence of Hypoxia-inducible factor 1-alpha (Homo sapiens) (Q16665 whole entry, looked up): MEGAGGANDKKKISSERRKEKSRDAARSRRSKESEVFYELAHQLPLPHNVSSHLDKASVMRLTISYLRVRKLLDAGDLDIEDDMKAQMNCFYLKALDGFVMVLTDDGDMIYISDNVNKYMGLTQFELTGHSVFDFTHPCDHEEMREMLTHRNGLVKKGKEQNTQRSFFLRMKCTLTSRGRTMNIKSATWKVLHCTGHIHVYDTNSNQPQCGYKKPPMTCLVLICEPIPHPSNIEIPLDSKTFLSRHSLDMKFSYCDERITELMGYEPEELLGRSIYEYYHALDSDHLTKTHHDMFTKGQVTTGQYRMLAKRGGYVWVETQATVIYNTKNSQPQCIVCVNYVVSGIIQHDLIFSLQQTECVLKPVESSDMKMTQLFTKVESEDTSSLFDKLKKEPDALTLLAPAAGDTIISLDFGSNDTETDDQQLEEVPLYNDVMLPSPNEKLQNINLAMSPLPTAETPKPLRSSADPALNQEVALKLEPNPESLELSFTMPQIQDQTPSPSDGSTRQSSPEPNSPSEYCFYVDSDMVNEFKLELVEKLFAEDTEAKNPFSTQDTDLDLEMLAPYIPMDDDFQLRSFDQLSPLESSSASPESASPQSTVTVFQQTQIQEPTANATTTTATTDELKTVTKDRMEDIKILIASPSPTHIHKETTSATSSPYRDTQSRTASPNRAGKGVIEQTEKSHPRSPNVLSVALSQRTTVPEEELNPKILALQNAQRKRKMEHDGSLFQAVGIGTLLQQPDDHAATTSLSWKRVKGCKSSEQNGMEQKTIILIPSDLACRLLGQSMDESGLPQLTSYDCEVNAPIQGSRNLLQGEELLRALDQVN

Compound	inhibition [%]
CCNC(=O)CCc1nc(-c2ccccc2C)no1	-25.2
CCC(C)NC(=O)CCc1nc(-c2ccc(C(C)(C)C)cc2)no1 (stereo unspecified)	-78.9
C=CCNC(=O)CCc1nc(-c2ccc(C(C)(C)C)cc2)no1	-8.77
CC(C)(C)c1ccc(-c2noc(CCC(=O)Nc3cccnc3)n2)cc1	98.9
CC(C)(C)c1ccc(-c2noc(CCC(=O)O)n2)cc1	94.7
CCC(C)NC(=O)CCc1nc(-c2ccc(C(C)C)cc2)no1 (stereo unspecified)	-41.9
CNC(=O)CCc1nc(-c2ccc(C(C)(C)C)cc2)no1	21.1
CCCCc1ccc(-c2noc(CCC(=O)NC(C)(C)C)n2)cc1	86.1
COc1cccc(NC(=O)CCc2nc(-c3ccc(C(C)(C)C)cc3)no2)c1	74.5
CCc1ccc(-c2noc(CCC(=O)NC(C)CC)n2)cc1 (stereo unspecified)	-51.7
CCNC(=O)CCc1nc(-c2cccc(OC)c2)no1	-42.1
